Data set [1] is described as follows: Solubility at 37 degree C and pH of 7.4. The format is physicochemical. To be noted: pH 7.4; read-out: S.
For data set [2], the system named is Rattus norvegicus. In words: Excretion of radiolabeled [14C]-21 in rats when administered orally at the dose of 1.0 mg/kg. Format: ADME, organism-based. Also noted: dose 1 mg/kg, route oral. To be noted: in vivo, po. The gist of the method: (§1)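 Rats got [14C]-labelled inhibitor (label at oxazolidinone carbonyl), 1 mg/kg orally or intravenously. Urine and feces were collected over 72 h. Feces were homogenized in 70% aqueous ethanol and aliquots burned in a sample oxidizer. Total radioactivity was counted by liquid scintillation with internal-standard quench correction and expressed as % of dose. Mean ± SE, n = 2.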

Data set [3] relates to Rattus norvegicus. In words: Excretion of radiolabeled [14C]-21 in rats when administered intravenously at the dose of 1.0 mg/kg. Format: ADME, organism-based. Also noted: dose 1 mg/kg, route intravenous. As to conditions: in vivo, iv. The gist of the method:
as §1

The subject of data set [4] is Rattus norvegicus. The experiment in a line: metabolic profile radiolabeled [14C]-21 in rats when administered intravenously at the dose of 1.0 mg/kg. The format is ADME, organism-based. Further details: dose 1 mg/kg, route intravenous. As to conditions: in vivo, iv. In a few lines:
(§2)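 Rats were dosed orally or iv at 1 mg/kg with 14C-labelled drug. Urine and fecal samples were profiled by C-18 HPLC with a linear 15–50% aqueous acetonitrile gradient containing 0.1% TFA. Peaks were tentatively identified by retention time against reference standards, using 215 nm absorbance or radioactivity. Results are given as % of 14C dose, mean ± SE, n = 2.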

Data set [5] relates to Rattus norvegicus. In words: metabolic profile radiolabeled [14C]-21 in rats when administered orally at the dose of 1.0 mg/kg. The format is ADME, organism-based. Also noted: dose 1 mg/kg, route oral. As to conditions: in vivo, po. In a few lines: as §2
The nature of data set [6]: Log P value at the pH of 7.4. Format: physicochemical. As to conditions: octanol/water, pH 7.4; read-out: LogD7.4. The gist of the method:
(§3)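 Octanol/water partition. Inhibitor (0.3–0.5 mg) was dissolved in 1.00 mL octanol, and 200 μL was added to 5.00 mL buffer: 0.1 M PIPES pH 6.5 or 0.1 M HEPES pH 7.4. Samples were shaken 2 h and centrifuged, and both phases were diluted and quantified by HPLC. P was calculated from peak areas × dilution factors.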

Data set [7] is described as follows: Plasma level when given intraduodenally to anesthetized rats from portal sample at 30 min. The format is ADME, organism-based. As to conditions: rat, read-out: Plasma level. In a few lines: (§4)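 Anesthetized rats (n = 4) received unlabelled drug intraduodenally at 10 mg/kg. Portal and systemic blood were sampled at 10 and 30 min. Plasma drug levels were determined by a renin inhibition assay. Values are mean ± SE.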

Data set [8] can be described thus: Plasma level when given intraduodenally to anesthetized rats (systemic) at 10 min. Format: ADME, organism-based. As to conditions: rat, read-out: Plasma level. In a few lines:
as §4

Data set [9] is described as follows: % change in blood pressure when administarted intravenously. Format: ADME. As to conditions: iv. In a few lines: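 Anesthetized, salt-depleted cynomolgus monkeys, 0.1 mg/kg iv bolus (n = 5). Maximum % change in mean arterial pressure taken from the T = 0 baseline. […] Values are mean ± SE.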
Data set [10] in a line: Plasma level when given intraduodenally to anesthetized rats (systemic) at 30 min. Format: ADME, organism-based. To be noted: rat, read-out: Plasma level. In a few lines:
as §4

Data set [11] can be described thus: Plasma level when given intraduodenally to anesthetized rats from portal sample at 10 min. Format: ADME, organism-based. To be noted: rat, read-out: Plasma level. The gist of the method:
as §4

Data set [12] is described as follows: Log P value at the pH of 6.5. Format: physicochemical. As to conditions: octanol/water, pH 6.5; read-out: LogD6.5. The gist of the method:
as §3

Data set [13] concerns the target T1, Renin (Homo sapiens, UniProt P00797).
T1 sequence (P00797 whole entry): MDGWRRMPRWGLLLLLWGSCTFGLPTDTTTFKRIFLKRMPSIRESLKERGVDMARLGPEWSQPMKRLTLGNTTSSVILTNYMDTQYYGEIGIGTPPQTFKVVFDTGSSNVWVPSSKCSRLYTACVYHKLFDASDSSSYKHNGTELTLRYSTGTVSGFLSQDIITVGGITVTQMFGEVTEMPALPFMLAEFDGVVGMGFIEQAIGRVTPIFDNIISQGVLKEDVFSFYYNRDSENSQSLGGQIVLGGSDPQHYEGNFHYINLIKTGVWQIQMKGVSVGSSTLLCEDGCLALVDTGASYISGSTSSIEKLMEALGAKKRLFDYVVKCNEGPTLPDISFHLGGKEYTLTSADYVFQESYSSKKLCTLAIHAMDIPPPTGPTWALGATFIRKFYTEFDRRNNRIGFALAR
The experiment in a line: Inhibitory activity against human plasma renin at pH 7.4. Format: functional, cell-free.

Data set [14] has as its target T1, Renin. The experiment in a line: Inhibitory activity against purified human renal renin at pH 6.5. The format is functional.
Data set [15] addresses Renin (Macaca fascicularis). The experiment in a line: Inhibitory activity against monkey plasma renin at pH 7.4.

Structures are written as SMILES. In brackets after ≈: the same amount, converted by molar mass.

Consider `CCN1C[C@@H]([C@H](O)[C@H](CC2CCCCC2)NC(=O)[C@H](Cc2c[nH]cn2)NC(=O)[C@@H](CC(=O)N(C)CCOCOCCOC)Cc2ccccc2)OC1=O`, for which, in data set [1], the solubility was 5.4 mM (≈ 4010 µg/mL). Also, the Dose in the data set on Rattus norvegicus [2] is given as 1.9%; with Rattus norvegicus [3] it was 8.5%; with Rattus norvegicus [4], 35%; in the data set with Rattus norvegicus [5] it was 73%. In addition, the values for the logD in [6] and in [12] were 2.21 and 1.89, respectively. Besides, the concentration at 0.5 h was found to be 420 ng/mL in [7] and 2.5 ng/mL in [10]. In addition, the values for the concentration at 10 min in [8] and in data set [11] were 1.6 ng/mL and 360 ng/mL, respectively. In data set [9], this compound displayed a Change of 43%.

Regarding `CCN1C[C@@H]([C@H](O)[C@H](CC2CCCCC2)NC(=O)[C@H](Cc2cnc[nH]2)NC(=O)[C@@H](CC(=O)N2C[C@H](OCOCCOC)[C@H](OCOCCOC)C2)Cc2ccccc2)OC1=O`, in data set [1], the solubility amounted to 8.7 mM (≈ 7470 µg/mL). Besides, the figures for the IC50 against Renin [13] and on Renin [14] were 7.3 nM and 1.6 nM, respectively. Besides, the logD in data set [6] was found to be 1.87; in data set [12] it was 1.56.

For the compound `CCN1C[C@@H]([C@H](O)[C@H](CC2CCCCC2)NC(=O)[C@H](Cc2cnc[nH]2)NC(=O)[C@@H](CC(=O)N(C)CCOC)Cc2ccccc2)OC1=O`, the solubility in data set [1] was found to be 3.4 mM (≈ 2270 µg/mL). Also, the half-inhibitory concentration (IC50) against Renin [13] stood at 1.5 nM; on Renin [14], 0.59 nM. Besides, the logD in [6] was found to be 2.45; in data set [12], 2.29.

With `CCN1C[C@@H]([C@H](O)[C@H](CC2CCCCC2)NC(=O)[C@H](Cc2cnc[nH]2)NC(=O)[C@@H](CC(=O)N(C)CCO)Cc2ccccc2)OC1=O`, the solubility in [1] stood at 5.2 mM (≈ 3410 µg/mL). Also, the IC50 turned out to be 2.5 nM against Renin [13] and 0.85 nM against Renin [14]. Moreover, the logD is 1.94 in data set [6] and 1.74 in data set [12].

For `CCN1C[C@@H]([C@H](O)[C@H](CC2CCCCC2)NC(=O)[C@H](Cc2cnc[nH]2)NC(=O)[C@H](Cc2ccc(OC)cc2)NC(=O)N2C[C@H](OCOC)[C@H](OCOC)C2)OC1=O`, the IC50 against Renin [13] was determined as 59 nM; against Renin [14], 12 nM. Further, the logD in data set [6] came to 2.06; in data set [12] it was 1.94.

As to `CCN1C[C@@H]([C@H](O)[C@H](CC2CCCCC2)NC(=O)[C@H](Cc2cnc[nH]2)NC(=O)[C@H](Cc2ccc(OC)cc2)NC(=O)N2C[C@H](OCOCCOC)[C@H](OCOCCOC)C2)OC1=O`, the IC50 against Renin [13] turned out to be 26 nM; on Renin [14] it was 8.5 nM. For the same compound, the figures for the logD in data set [6] and in data set [12] were 1.67 and 1.58, respectively.

Consider `CCN1C[C@@H]([C@H](O)[C@H](CC2CCCCC2)NC(=O)[C@H](Cc2c[nH]cn2)NC(=O)[C@H](Cc2ccc(OC)cc2)NC(=O)N2C[C@@H](O)[C@@H](O)C2)OC1=O`, for which the IC50 came to 8.7 nM on Renin [13] and 6.9 nM at Renin [14]. Also, the logD in data set [6] was found to be 1.22; in data set [12], 0.91.

Consider `CCN1C[C@@H]([C@H](O)[C@H](CC2CCCCC2)NC(=O)[C@H](Cc2c[nH]cn2)NC(=O)[C@H](Cc2ccc(OC)cc2)NC(=O)N(C)CCOCOCCOC)OC1=O`, for which the IC50 is 14 nM on Renin [13] and 1.7 nM on Renin [14]. The values for the logD in data set [6] and in data set [12] were 2.03 and 1.83, respectively.

`CC(C)C(=O)N[C@@H](Cc1ccccc1)C(=O)N[C@@H](Cc1cnc[nH]1)C(=O)N[C@@H](CC1CCCCC1)[C@@H](O)[C@@H](O)CN=[N+]=[N-]` displayed an IC50 in data set [15] of 0.29 nM. For the same compound, in [1], the solubility came to 0.045 mM (≈ 26.9 µg/mL). Further, the Change in [9] stood at 18%.

Take `CCN1C[C@@H]([C@H](O)[C@H](CC2CCCCC2)NC(=O)[C@H](Cc2c[nH]cn2)NC(=O)[C@H](Cc2ccc(OC)cc2)NC(=O)N(C)CCOCOC)OC1=O`: the solubility in data set [1] amounted to 2.1 mM (≈ 1530 µg/mL). The IC50 on Renin [13] worked out at 27 nM; on Renin [14], 4.6 nM. For the same compound, the figures for the logD in [6] and in [12] were 2.3 and 2.08, respectively.

Take `CCN1C[C@@H]([C@H](O)[C@H](CC2CCCCC2)NC(=O)[C@H](Cc2cnc[nH]2)NC(=O)[C@@H](CC(=O)N2CCOCC2)Cc2ccccc2)OC1=O`: the IC50 against Renin [13] came to 1.3 nM; at Renin [14], 0.99 nM. In addition, the logD stood at 2.2 in data set [6] and 1.9 in data set [12].

Turning to `CCN1C[C@@H]([C@H](O)[C@H](CC2CCCCC2)NC(=O)[C@H](Cc2cnc[nH]2)NC(=O)[C@H](Cc2ccc(OC)cc2)NC(=O)N(C)CC(O)CO)OC1=O` (stereo partly drawn), the IC50 on Renin [13] stood at 46 nM; against Renin [14], 7.9 nM. Besides, the logD is 1.42 in [6] and 1.2 in data set [12].

As to `CCN1C[C@@H]([C@H](O)[C@H](CC2CCCCC2)NC(=O)[C@H](Cc2cnc[nH]2)NC(=O)[C@H](Cc2ccc(OC)cc2)NC(=O)N2CCOCC2)OC1=O`, the solubility in data set [1] worked out at 5.9 mM (≈ 4120 µg/mL). Besides, the IC50 was 9.6 nM at Renin [13] and 3.4 nM at Renin [14]. The values for the logD in data set [6] and in data set [12] were 2.11 and 1.91, respectively.

Take `CCN1C[C@@H]([C@H](O)[C@H](CC2CCCCC2)NC(=O)[C@H](Cc2cnc[nH]2)NC(=O)[C@@H](CC(=O)N(C)CCOCOC)Cc2ccccc2)OC1=O`: the IC50 at Renin [13] is 1.1 nM; at Renin [14], 0.49 nM. Besides, the logD was found to be 2.49 in data set [6] and 2.28 in data set [12].

Take `CCN1C[C@@H]([C@H](O)[C@H](CC2CCCCC2)NC(=O)[C@H](Cc2cnc[nH]2)NC(=O)[C@@H](CC(=O)N2C[C@H](OCOC)[C@H](OCOC)C2)Cc2ccccc2)OC1=O`: the solubility in [1] turned out to be 4.5 mM (≈ 3470 µg/mL). Besides, the half-inhibitory concentration (IC50) on Renin [13] came out at 11 nM; against Renin [14], 2.7 nM. The logD came out at 2.31 in [6] and 2.08 in data set [12].

For `CCN1C[C@@H]([C@H](O)[C@H](CC2CCCCC2)NC(=O)[C@H](Cc2c[nH]cn2)NC(=O)[C@H](Cc2ccc(OC)cc2)NC(=O)C(C)C)OC1=O`, the solubility in [1] amounted to 0.37 mM (≈ 242 µg/mL). Further, the IC50 against Renin [13] was determined as 9.9 nM; at Renin [14], 1.7 nM. Moreover, the logD is 2.85 in data set [6] and 2.67 in data set [12].

What is called IC50 is the concentration needed to halve the response being measured.
